Results published in ChEMBL document CHEMBL2086286, “Synthesis, antitumor, cytotoxic and antioxidant evaluation of some new pyrazolotriazines attached to antipyrine moiety” (Eur J Med Chem, 2012).
≈ marks a conversion by molar mass, not a printed value. Where “and” joins values, the source holds several entries; their conditions need not be identical. Identical values can stand only once. Calls of active or inactive are those of the source. The calls are words filed in the database; no cut-off is given here.

Columns and labels:
[1] = Antioxidant activity assessed as ABTS free radical scavenging activity at 1 mg/mL by spectroscopic analysis; format: functional
Method in brief: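 ABTS radical cation generated by reacting ABTS with MnO2 (25 mg/mL) in phosphate buffer pH 7, then centrifuged and filtered. Absorbance read at 734 nm before and after adding test sample (1 mg/mL in MeOH/buffer 1:1). % inhibition = [A(control) − A(test)]/A(control) × 100. Ascorbic acid (2 mM) as positive control; solvent blank without ABTS.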

[2] = Cytotoxicity against mouse EAC after 2 hrs by trypan blue staining based hemocytometer analysis; format: functional, Ehrlich; details: for IC50: ehrlich
Method in brief: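 Ehrlich ascites cells aspirated aseptically from the peritoneal cavity of a donor animal. Held in RPMI with 10% FBS at 37 °C, 5% CO2 for 2 h with compound at 25, 50 and 100 µg, final DMSO 0.1%. Dead cells counted by trypan blue staining on a hemocytometer; DMSO-only control viability exceeded 95%. 5-Fluorouracil as reference.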

MCF7 = experiment: Cytotoxicity against human MCF7 cells after 96 hrs by MTT assay; format: functional, cell-based; details: MCF7, 96 h
Vero = experiment: Cytotoxicity against African green monkey Vero cells after 96 hrs by MTT assay; format: cell-based; details: Chlorocebus sabaeus
WI-38 = experiment: Cytotoxicity against human WI38 cells after 96 hrs by MTT assay; format: functional, cell-based; details: WI-38, 96 h
Nucleic Acid = experiment: Protective activity against bleomycin-iron complex-induced DNA damage at 0.1 mg/ml after 1 hr; format: nucleic-acid assay
Method in brief: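 Final reaction mixture: DNA 0.2 mg/mL, bleomycin 0.05 mg/mL, FeCl3 0.025 mM, MgCl2 5 mM, KH2PO4/KOH pH 7.0 30 mM, and test sample 0.1 mg/mL (in MeOH) or ascorbic acid 0.24 mM. Incubated 1 h at 37 °C, stopped with EDTA. DNA damage measured by adding 1% TBA and 25% HCl, heating 15 min at 80 °C, then reading absorbance.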

HepG2 = experiment: Cytotoxicity against human HepG2 cells after 96 hrs by MTT assay; format: functional, cell-based; details: HepG2, 96 h

SMILES | inhibition [1] [%] | ED25 [2] [µg] | ED100 [2] [µg] | IC50 [2] | IC50 (MCF7) [µg/mL] | IC50 (Vero) [µg/mL] | IC50 (WI-38) [µg/mL] | Activity (Nucleic Acid) | IC50 (HepG2) [µg/mL]
CC(=N)/C(C#N)=N\Nc1c(C)n(C)n(-c2ccccc2)c1=O | 80.9 | 0.46 | 97.2 | 100 µg | 15.1 (≈ 51 µM) | 10 (≈ 33.7 µM) | 13.8 (≈ 46.6 µM) | Active | 8.3 (≈ 28 µM)
Cc1nn2c(N)c(C#N)nnc2c1/N=N/c1c(C)n(C)n(-c2ccccc2)c1=O | 15.9 | 34.26 | 62 | 91.9 µg and 42.8 µg | 452 (≈ 1160 µM) | 301 (≈ 775 µM) | 377 (≈ 971 µM) |  | 254 (≈ 654 µM)
CC1=NNC(=O)/C1=N/Nc1n[nH]c(C)c1/N=N/c1c(C)n(C)n(-c2ccccc2)c1=O | 16.1 | 26.63 | 63.3 | 93 µg and 45.5 µg | 393 (≈ 935 µM) | 214 (≈ 508 µM) | 300 (≈ 713 µM) |  | 202 (≈ 480 µM)
CC(=O)c1nnc2c(/N=N/c3c(C)n(C)n(-c4ccccc4)c3=O)c(C)nn2c1C | 27.5 | 11.01 | 73.9 | 96.7 µg and 55.5 µg | 30.6 (≈ 75.7 µM) | 33.1 (≈ 81.8 µM) | 40.3 (≈ 99.6 µM) |  | 39.3 (≈ 97.2 µM)
Cc1[nH]nc(N/N=C(\C#N)c2nc3ccccc3s2)c1/N=N/c1c(C)n(C)n(-c2ccccc2)c1=O | 19.3 | 11.17 | 70.8 | 95 µg and 56.4 µg | 164 (≈ 330 µM) | 181 (≈ 364 µM) | 169 (≈ 341 µM) |  | 179 (≈ 360 µM)
CCOC(=O)/C(C#N)=N/Nc1n[nH]c(C)c1/N=N/c1c(C)n(C)n(-c2ccccc2)c1=O | 21.6 | 22.53 | 68.7 | 94.9 µg and 49.8 µg | 150 (≈ 344 µM) | 179 (≈ 412 µM) | 169 (≈ 389 µM) |  | 153 (≈ 352 µM)
Cc1nn2c3c(nnc2c1/N=N/c1c(C)n(C)n(-c2ccccc2)c1=O)C(=O)CCC3 | 52.5 | 0.67 | 91.4 | 99 µg and 80.2 µg | 68.2 (≈ 164 µM) | 61.1 (≈ 147 µM) | 53 (≈ 127 µM) | Active | 55.3 (≈ 133 µM)
O=C1O[C@H]([C@@H](O)CO)C(O)=C1O | 92.3 |  |  |  |  |  |  |  | 
CC(=N)/C(C#N)=N\Nc1n[nH]c(C)c1/N=N/c1c(C)n(C)n(-c2ccccc2)c1=O | 28.6 | 1.3 | 80 | 97.5 µg and 60.1 µg | 69 (≈ 171 µM) | 735 (≈ 1820 µM) | 70.2 (≈ 174 µM) |  | 70.8 (≈ 175 µM)
Cc1nn2c(N)c(-c3nc4ccccc4s3)nnc2c1/N=N/c1c(C)n(C)n(-c2ccccc2)c1=O | 17.2 | 26.63 | 64 | 93.8 µg and 49 µg | 186 (≈ 374 µM) | 244 (≈ 491 µM) | 199 (≈ 400 µM) |  | 225 (≈ 454 µM)
Cc1nn2c(nnc3c(C)n[nH]c32)c1/N=N/c1c(C)n(C)n(-c2ccccc2)c1=O | 16.1 | 34.69 | 61 | 92.1 µg and 43 µg | 411 (≈ 1020 µM) | 276 (≈ 687 µM) | 311 (≈ 772 µM) |  | 210 (≈ 521 µM)
